Reference: publication PMC3119707 (Reproduction (Cambridge, England), 2010)
Read-outs that look alike come from different tables or passages of the source.

Legend:
[1] = tested on: cGMP in mouse ovarian follicles; experiment: cGMP ELISA assay in isolated ovarian follicles; assay type: cell-based
Summary of the method: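 Cultured mouse antral follicles (24–32 h, FSH, 3 mg/ml BSA), treated 1 h with LH (350 nM) or epiregulin (100 nM), or 1 h 500 nM test compound then 1 h test compound + LH. 12–20 unfrozen follicles washed in Ca/Mg-free PBS, sonicated in 0.1 M HCl (±1% Triton X-100), heated 95°C 2 min, stored −80°C, assayed by cGMP ELISA. Concentration approximated from 20 nl estimated cellular volume; mean ± s.e.m.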

[2] = tested on: follicle-enclosed oocytes; experiment: Nuclear envelope breakdown; assay type: cell-based, mouse
Summary of the method: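 Meiotic resumption scored by viewing the oocyte nucleus through the follicle wall from above (20X/0.4 NA long working distance objective). Follicles from 23–24-day B6SJLF1 mice were cultured 24–32 h in FSH-containing, serum-free medium (3 mg/ml BSA), 37°C, 5% CO2, checked at 24 h, and only healthy prophase-arrested ones used. LH at 350 nM. Experiments discarded when <70% of LH controls reached NEBD by 5 h.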

[3] = tested on: gap junctions in mouse ovarian follicles; experiment: Gap junction permeability by Alexa Fluor 350 tracer injection; assay type: cell-based; conditions: for MG/IC fluorescence ratio as percent of the basal level: one hour treatment, LH 350 nM, epiregulin 100 nM
Summary of the method: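 Antral follicles (~320–400 μm) from 23–24-day B6SJLF1 mice, cultured 24–32 h at 37°C, 5% CO2, in phenol-red-free MEMα with FSH and 3 mg/ml BSA; 1 h LH (350 nM) or epiregulin. Follicle-enclosed oocyte microinjected with 2.5 mM Alexa Fluor 350 (326 Da); two-photon imaging 20 min later; mural granulosa/inner cumulus fluorescence ratio; mean ± s.e.m., n = follicles.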

[4] = target: T1, EGFR (Mus musculus, UniProt Q01279); experiment: Immunoblot of EGFR phosphorylation on tyrosine 1068 in follicles; assay type: cell-based; conditions: 500 nM AG1478, follicles stimulated with LH
[5] = tested on: 110 kinases; experiment: In vitro kinase profiling panel; assay type: biochemical; conditions: for percent of activity remaining: 1 μM AG1478
[6] = target: ERK1 (Homo sapiens, UniProt P27361); experiment: In vitro kinase profiling, ERK1; assay type: biochemical; conditions: 1 μM AG1478
[7] = target: ERK2 (Homo sapiens, UniProt P28482); experiment: In vitro kinase profiling, ERK2; assay type: biochemical; conditions: 1 μM AG1478
[8] = tested on: cGMP in mouse ovarian follicles; conditions: ref Vaccari et al. 2009, cited from earlier work
[9] = target: T1, EGFR; conditions: 500 nM AG1478, follicles stimulated with LH; ref Panigone et al. 2008; cited from earlier work
[10] = target: EGFR kinase; conditions: read-out: IC50, EGFR kinase activity; in vitro; ref Levitzki & Gazit 1995; cited from earlier work
[11] = tested on: follicle-enclosed oocytes; conditions: U0126; ref Su et al., 2003; Norris et al. 2008; cited from earlier work
[12] = tested on: gap junctions in mouse ovarian follicles; conditions: 10 μM U0126; ref Norris et al. 2008; cited from earlier work
[13] = tested on: MAP kinase; conditions: 10 μM U0126; ref Norris et al. 2008; cited from earlier work

T1 sequence (Q01279 25-1210): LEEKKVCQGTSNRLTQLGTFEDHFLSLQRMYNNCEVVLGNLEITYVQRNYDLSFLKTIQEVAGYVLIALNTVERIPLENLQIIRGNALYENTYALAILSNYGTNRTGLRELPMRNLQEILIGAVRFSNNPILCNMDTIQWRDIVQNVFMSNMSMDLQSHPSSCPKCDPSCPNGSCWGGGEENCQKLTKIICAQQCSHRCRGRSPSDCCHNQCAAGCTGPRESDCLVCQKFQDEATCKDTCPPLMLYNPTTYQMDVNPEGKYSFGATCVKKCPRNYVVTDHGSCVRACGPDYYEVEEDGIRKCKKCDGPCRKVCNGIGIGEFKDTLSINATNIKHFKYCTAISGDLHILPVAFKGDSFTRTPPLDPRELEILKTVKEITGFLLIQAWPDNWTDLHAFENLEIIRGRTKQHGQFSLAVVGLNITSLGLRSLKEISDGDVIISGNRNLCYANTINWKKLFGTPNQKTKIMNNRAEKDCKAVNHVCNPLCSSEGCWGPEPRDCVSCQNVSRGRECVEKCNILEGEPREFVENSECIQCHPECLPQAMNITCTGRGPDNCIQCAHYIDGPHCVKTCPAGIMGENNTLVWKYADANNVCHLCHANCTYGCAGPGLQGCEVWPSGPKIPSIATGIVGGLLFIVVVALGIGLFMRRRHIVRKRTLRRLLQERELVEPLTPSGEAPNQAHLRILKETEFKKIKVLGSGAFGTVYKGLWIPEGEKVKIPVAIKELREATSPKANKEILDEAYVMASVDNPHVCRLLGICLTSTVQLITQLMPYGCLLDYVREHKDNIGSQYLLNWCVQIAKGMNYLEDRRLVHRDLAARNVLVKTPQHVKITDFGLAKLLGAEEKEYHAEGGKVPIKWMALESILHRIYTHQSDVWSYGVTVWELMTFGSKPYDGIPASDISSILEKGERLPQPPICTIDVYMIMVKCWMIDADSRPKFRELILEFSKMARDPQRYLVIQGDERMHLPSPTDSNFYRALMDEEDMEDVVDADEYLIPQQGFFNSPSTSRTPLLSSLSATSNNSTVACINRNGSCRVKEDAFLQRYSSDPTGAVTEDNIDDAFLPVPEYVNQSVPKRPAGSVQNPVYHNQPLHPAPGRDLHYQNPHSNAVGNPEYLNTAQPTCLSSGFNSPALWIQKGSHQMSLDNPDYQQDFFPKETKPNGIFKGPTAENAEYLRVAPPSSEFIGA
ERK2, sequence (P28482 whole entry, species assumed): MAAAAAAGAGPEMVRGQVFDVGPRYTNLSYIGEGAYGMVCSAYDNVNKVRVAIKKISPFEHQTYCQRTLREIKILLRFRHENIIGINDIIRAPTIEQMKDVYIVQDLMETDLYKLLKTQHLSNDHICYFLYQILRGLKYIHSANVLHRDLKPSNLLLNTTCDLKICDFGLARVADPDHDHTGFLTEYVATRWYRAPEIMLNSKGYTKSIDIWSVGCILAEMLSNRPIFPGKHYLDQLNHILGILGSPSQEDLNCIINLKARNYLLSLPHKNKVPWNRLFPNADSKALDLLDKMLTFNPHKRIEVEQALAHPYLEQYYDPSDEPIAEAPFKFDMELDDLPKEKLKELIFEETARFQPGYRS
ERK1, sequence (P27361 whole entry, species assumed): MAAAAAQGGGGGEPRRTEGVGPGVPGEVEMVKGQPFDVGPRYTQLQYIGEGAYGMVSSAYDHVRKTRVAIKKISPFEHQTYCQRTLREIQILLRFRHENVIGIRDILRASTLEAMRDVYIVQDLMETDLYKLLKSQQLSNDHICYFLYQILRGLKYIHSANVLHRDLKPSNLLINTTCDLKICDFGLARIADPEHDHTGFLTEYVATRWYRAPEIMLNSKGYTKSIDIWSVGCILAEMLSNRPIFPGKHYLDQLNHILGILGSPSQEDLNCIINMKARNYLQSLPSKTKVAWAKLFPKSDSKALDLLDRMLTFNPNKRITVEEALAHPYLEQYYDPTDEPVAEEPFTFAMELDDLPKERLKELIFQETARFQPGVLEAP

COc1cc2ncnc(Nc3cccc(Cl)c3)c2cc1OC [AG1478]
cGMP as percent of the basal level ([1]; 1 hour after LH in the presence of 500 nM AG1478): ~ 15% | follicle cGMP concentration ([1]; 1 hour after LH in the presence of 500 nM AG1478 (1 hour pretreatment)): […] | oocytes that had resumed meiosis ([2]; 500 nM AG1478 + LH, observed at 20 hours): ~ 30% | effect on nuclear envelope breakdown in response to LH ([2]; 500 nM AG1478, observed at 6 hours): completely inhibited | gap junction permeability after LH application ([3]; in the presence of 500 nM AG1478): indistinguishable from that in an untreated follicle | LH-stimulated phosphorylation of the EGFR on tyrosine 1068 [4]: indistinguishable from the basal level without LH | percent of activity remaining ([5]; seven of the 110 kinases tested): 30-50% | percent of activity remaining ([5]; the other 101 kinases): > 50% | percent of activity remaining ([5]; two of the 110 kinases tested): 10-20% | IC50 ([5]; 101 out of the 110 kinases tested): > 1000 nM | inhibition of ERK1 [6]: not inhibited | inhibition of ERK2 [7]: not inhibited | effect on the cGMP decrease in response to LH ([8]; 500 nM AG1478): completely inhibited | effect on LH-induced EGFR phosphorylation on tyrosine 1068 [9]: completely inhibits | IC50 [10]: […]

N#CC(=C(/N)Sc1ccccc1N)/C(C#N)=C(/N)Sc1ccccc1N [U0126]
effect on the cGMP decrease in response to LH ([1]; 10 μM U0126, 1 hour pretreatment then 1 hour U0126 + LH): did not have any inhibitory effect | meiotic resumption in response to LH in the presence of inhibitor [11]: causes meiotic resumption | effect on gap junction closure in response to LH [12]: completely inhibits | effect on MAP kinase activation in response to LH [13]: fully inhibit

epiregulin
part of the LH-induced follicle cGMP decrease caused by epiregulin ([1]; 100 nM epiregulin, 1 hour, relative to LH): ~ 80% | follicle cGMP concentration ([1]; 1 hour treatment with 100 nM epiregulin): ~ 600 nM | oocytes that underwent nuclear envelope breakdown ([2]; 100 nM epiregulin, by 4 hours): Approximately 90% | MG/IC fluorescence ratio as percent of the basal level [3]: 32%

luteinizing hormone [LH]
cGMP as percent of the basal level ([1]; 1 hour after LH application): ~ 4% | follicle cGMP concentration ([1]; 1 hour after LH application (350 nM), approximate): ~ 100 nM | follicle cGMP concentration ([1]; 5 hours after LH application (350 nM), approximate): ~ 30 nM | MG/IC fluorescence ratio as percent of the basal level [3]: 9% | cGMP as percent of the basal level ([8]; 1 hour after LH application): 39%
